Reference: PMC2606940 (The Journal of General Physiology, 2009)
Changes are numbered by the printed parent chain. Like-named read-outs stand apart in the source and are kept apart here.

How the values were obtained:
CLC-0 E166Q mutant = molecular target: T1, CLC-0 E166Q mutant (Torpedo marmorata, UniProt P21564, C212S/E166Q); format: cell-based
T1 sequence (P21564 1-805 E166Q/C212S): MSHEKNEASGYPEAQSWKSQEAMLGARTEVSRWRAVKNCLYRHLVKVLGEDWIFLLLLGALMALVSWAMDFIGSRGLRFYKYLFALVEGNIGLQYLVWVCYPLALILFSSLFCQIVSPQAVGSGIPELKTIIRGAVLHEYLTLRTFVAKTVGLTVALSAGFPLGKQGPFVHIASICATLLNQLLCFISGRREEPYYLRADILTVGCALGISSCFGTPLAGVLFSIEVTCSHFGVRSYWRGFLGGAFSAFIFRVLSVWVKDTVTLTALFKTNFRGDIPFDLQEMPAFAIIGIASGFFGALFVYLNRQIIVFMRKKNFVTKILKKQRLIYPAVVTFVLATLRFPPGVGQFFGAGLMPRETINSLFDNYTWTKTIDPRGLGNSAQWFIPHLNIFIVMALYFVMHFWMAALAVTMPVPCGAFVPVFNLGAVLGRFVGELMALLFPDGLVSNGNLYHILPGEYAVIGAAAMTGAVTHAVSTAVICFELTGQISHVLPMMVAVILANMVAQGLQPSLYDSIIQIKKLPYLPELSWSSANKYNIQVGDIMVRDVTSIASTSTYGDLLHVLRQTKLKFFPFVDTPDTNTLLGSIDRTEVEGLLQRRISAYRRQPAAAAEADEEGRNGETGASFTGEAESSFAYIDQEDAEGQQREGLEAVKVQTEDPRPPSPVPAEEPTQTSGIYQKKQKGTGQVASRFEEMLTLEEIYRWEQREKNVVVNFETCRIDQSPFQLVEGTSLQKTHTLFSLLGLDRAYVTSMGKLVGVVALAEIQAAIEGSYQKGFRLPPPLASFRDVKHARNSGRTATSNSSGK
Outline: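 HEK293 cells expressed C212S-background CLC-0 mutants and were recorded 1–3 d post-transfection as inside-out patches in symmetrical 130 mM NaCl, 10 mM HEPES, pH 7.4. CPA, fatty acids or alkyl sulfates flowed continuously on the cytoplasmic side. C10–C12 compounds were diluted into bath solution from 10 mM DMSO stocks. Test steps ran from +80 to −160 mV after a +80 mV prepulse. Steady-state current was normalized to the mean of pre- and post-blocker controls, and a Langmuir K1/2 was taken at each voltage from ~4–6 patches.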

CLC-0 E166I mutant = molecular target: T2, CLC-0 E166I mutant (Torpedo marmorata, UniProt P21564, C212S/E166I); format: cell-based; details: read-out: Apparent affinity (K1/2)
T2 sequence (P21564 1-805 E166I/C212S): T1 sequence (P21564 1-805 E166Q/C212S) with Q166I
Outline: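 CLC-0 mutants in the C212S background were transfected into HEK293 cells with lipofectamine and recorded 1–3 d later as excised inside-out patches. Both sides held 130 mM NaCl, 5 mM MgCl2, 10 mM HEPES and 1 mM EGTA, pH 7.4. CPA was perfused continuously onto the cytoplasmic face. Steady-state current over the last 10 ms was normalized to bracketing blocker-free controls and fitted to a Langmuir function for K1/2. Values are mean ± SEM of ~4–6 patches.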

[1] = read-out: Apparent affinity (K1/2), −60 mV
[2] = read-out: Apparent affinity (K1/2), −80 mV
[3] = read-out: Apparent affinity (K1/2), −100 mV
[4] = read-out: Apparent affinity (K1/2), −120 mV
[5] = read-out: Apparent affinity (K1/2), −140 mV
[6] = read-out: Apparent affinity (K1/2), −160 mV

IC50 (CLC-0 E166Q mutant; read-out: Apparent affinity (K1/2), −40 mV) [µM]	IC50 (CLC-0 E166Q mutant; read-out: K1/2, Fig. 10 D) [µM]	Structure (SMILES)	inhibition of current (CLC-0 E166Q mutant; 300 μM CPA, −160 mV) [%]	IC50 (CLC-0 E166Q mutant; [1]) [µM]	IC50 (CLC-0 E166Q mutant; [2]) [µM]	IC50 (CLC-0 E166Q mutant; [3]) [µM]	IC50 (CLC-0 E166Q mutant; [4]) [µM]	IC50 (CLC-0 E166Q mutant; [5]) [µM]	IC50 (CLC-0 E166Q mutant; [6]) [µM]	IC50 (CLC-0 E166I mutant; −40 mV) [µM]	IC50 (CLC-0 E166I mutant; −60 mV) [µM]	IC50 (CLC-0 E166I mutant; −80 mV) [µM]	IC50 (CLC-0 E166I mutant; −100 mV) [µM]	IC50 (CLC-0 E166I mutant; −120 mV) [µM]	IC50 (CLC-0 E166I mutant; −140 mV) [µM]	IC50 (CLC-0 E166I mutant; −160 mV) [µM]
–	–	O=C(O)COc1ccc(Cl)cc1 [CPA, p-chlorophenoxy acetate]	< 10	19700 ± 900	14000 ± 700	9710 ± 480	6840 ± 310	4710 ± 150	3340 ± 80	1250 ± 230	683 ± 85	384 ± 41	220 ± 24	117 ± 11	68 ± 8	39 ± 4
17800 ± 1500	~1000	CCCCCCCC(=O)O [octanoate]	–	11400 ± 690	6940 ± 360	4210 ± 240	2530 ± 160	1450 ± 100	880 ± 90	218 ± 49	136 ± 26	79 ± 13	45 ± 7	26 ± 3	15 ± 2	9 ± 1
